Measured values: ChEMBL document CHEMBL1177891, “Synthesis and bioassay of pyrrolyl oxazolines and thiazolines” (2010)
Values after ≈ are worked out from the molar mass of the structure shown.

Key:
Type in all cases: functional
Fusarium solani [1] = test: Antifungal activity against Fusarium solani at 100 ug/disk after 48 hrs by disk diffusion method; conditions: read-out: IZ
Procedure, shortened: (§1)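 Fungi from NCIM on nutrient agar plates, pre-inoculated. 6 mm paper discs carrying 100 or 200 μg compound in DMSO applied. Plates incubated at 37 °C and inhibition zone diameter measured at 48 h. Ketoconazole control.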

Bacillus subtilis [2] = test: Antibacterial activity against Bacillus subtilis after 24 hrs by microdilution susceptibility assay
Procedure, shortened: (§2)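 Bacterial strains from NCIM. Broth microdilution: stocks at 800 μg/ml in DMSO, two-fold dilutions 400, 200, 100 ... 6.25 μg/ml, wells inoculated with bacterial suspension, 36 °C for 24 h. MIC = lowest concentration with no turbidity (no visible growth). Chloramphenicol as reference.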

Klebsiella pneumoniae [3] = test: Antibacterial activity against Klebsiella pneumoniae after 24 hrs by microdilution susceptibility assay; procedure, shortened: as §2
Bacillus subtilis [4] = test: Antibacterial activity against Bacillus subtilis at 100 ug/disk after 24 hrs by disk diffusion method; conditions: read-out: IZ
Procedure, shortened: (§3)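 Agar disc diffusion on nutrient agar with NCIM bacteria. 6 mm sterile paper discs moistened with compound in DMSO (100 or 200 μg/disc) placed on pre-inoculated plates. Incubated at 37 °C; growth-inhibition zone diameter measured after 24 h. Chloramphenicol control.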

Proteus vulgaris [5] = test: Antibacterial activity against Proteus vulgaris after 24 hrs by microdilution susceptibility assay; procedure, shortened: as §2
Curvularia lunata [6] = test: Antifungal activity against […] lunata at 200 ug/disk after 48 hrs by disk diffusion method; conditions: read-out: IZ; procedure, shortened: as §1
Staphylococcus aureus [7] = test: Antibacterial activity against Staphylococcus aureus after 24 hrs by microdilution susceptibility assay; procedure, shortened: as §2
Aspergillus niger [8] = test: Antifungal activity against Aspergillus niger at 200 ug/disk after 48 hrs by disk diffusion method; conditions: read-out: IZ; procedure, shortened: as §1
Staphylococcus aureus [9] = test: Antibacterial activity against Staphylococcus aureus at 100 ug/disk after 24 hrs by disk diffusion method; conditions: read-out: IZ; procedure, shortened: as §3
Fusarium solani [10] = test: Antifungal activity against Fusarium solani at 200 ug/disk after 48 hrs by disk diffusion method; conditions: read-out: IZ; procedure, shortened: as §1
Curvularia lunata [11] = test: Antifungal activity against Curvularia lunata at 100 ug/disk after 48 hrs by disk diffusion method; conditions: read-out: IZ; procedure, shortened: as §1
Bacillus subtilis [12] = test: Antibacterial activity against Bacillus subtilis at 200 ug/disk after 24 hrs by disk diffusion method; conditions: read-out: IZ; procedure, shortened: as §3
Fusarium solani [13] = test: Antifungal activity against Fusarium solani after 48 hrs by microdilution susceptibility assay
Procedure, shortened: (§4)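 Fungal strains from NCIM. Microdilution: stocks at 800 μg/ml in DMSO, two-fold dilutions 400 down to 6.25 μg/ml, wells inoculated with fungal suspension, incubated 36 °C for 48 h. MIC read as lowest concentration without turbidity. Ketoconazole reference.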

[14] = Antioxidant activity assessed as increase in reducing power at 100 uM
Procedure, shortened: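 Oyaizu method. Compound at 100 μM in methanol mixed with 0.2 M phosphate buffer pH 6.6 and 1% potassium ferricyanide, 50 °C for 20 min. 10% TCA added, then centrifuged 3000 rpm for 10 min. Upper layer mixed with water and 0.1% FeCl3; absorbance read at 700 nm.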

Aspergillus niger [15] = test: Antifungal activity against Aspergillus niger after 48 hrs by microdilution susceptibility assay; procedure, shortened: as §4
Aspergillus niger [16] = test: Antifungal activity against Aspergillus niger at 100 ug/disk after 48 hrs by disk diffusion method; conditions: read-out: IZ; procedure, shortened: as §1
[17] = tested on: Radical scavenging activity; test: Antioxidant activity assessed as DPPH radical scavenging activity at 100 uM
Procedure, shortened: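 Compound (100 μM) added to 100 μM DPPH in dioxane/ethanol. Kept at ambient temperature 20 min, then absorbance read at 517 nm. Percent DPPH scavenging taken from difference between test and control.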

Proteus vulgaris [18] = test: Antibacterial activity against Proteus vulgaris at 100 ug/disk after 24 hrs by disk diffusion method; conditions: read-out: IZ; procedure, shortened: as §3
[19] = Antioxidant activity assessed as inhibition of nitric oxide production at 100 uM
Procedure, shortened: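 Sodium nitroprusside ([…]) in phosphate buffer pH 7.4 incubated with 100 μM compound (dioxane/methanol) at 25 °C for 120 min; solvent-only control. Aliquots mixed 1:1 with Griess reagent (1% sulfanilamide, 0.1% N-naphthylethylenediamine, 2% phosphoric acid). Absorbance at 546 nm, triplicate.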

Klebsiella pneumoniae [20] = test: Antibacterial activity against Klebsiella pneumoniae at 100 ug/disk after 24 hrs by disk diffusion method; conditions: read-out: IZ; procedure, shortened: as §3
Proteus vulgaris [21] = test: Antibacterial activity against Proteus vulgaris at 200 ug/disk after 24 hrs by disk diffusion method; conditions: read-out: IZ; procedure, shortened: as §3
Curvularia lunata [22] = test: Antifungal activity against Curvularia lunata after 48 hrs by microdilution susceptibility assay; procedure, shortened: as §4
Staphylococcus aureus [23] = test: Antibacterial activity against Staphylococcus aureus at 200 ug/disk after 24 hrs by disk diffusion method; conditions: read-out: IZ; procedure, shortened: as §3
Klebsiella pneumoniae [24] = test: Antibacterial activity against Klebsiella pneumoniae at 200 ug/disk after 24 hrs by disk diffusion method; conditions: read-out: IZ; procedure, shortened: as §3

Structure (SMILES) | zone of inhibition at 100 µg/disc (Fusarium solani [1]) [mm] | MIC (Bacillus subtilis [2]) [µg/mL] | MIC (Klebsiella pneumoniae [3]) [µg/mL] | zone of inhibition at 100 µg/disc (Bacillus subtilis [4]) [mm] | MIC (Proteus vulgaris [5]) [µg/mL] | zone of inhibition at 200 µg/disc (Curvularia lunata [6]) [mm] | MIC (Staphylococcus aureus [7]) [µg/mL] | zone of inhibition at 200 µg/disc (Aspergillus niger [8]) [mm] | zone of inhibition at 100 µg/disc (Staphylococcus aureus [9]) [mm] | zone of inhibition at 200 µg/disc (Fusarium solani [10]) [mm] | zone of inhibition at 100 µg/disc (Curvularia lunata [11]) [mm] | zone of inhibition at 200 µg/disc (Bacillus subtilis [12]) [mm] | MIC (Fusarium solani [13]) [µg/mL] | inhibition [14] [%] | MIC (Aspergillus niger [15]) [µg/mL] | zone of inhibition at 100 µg/disc (Aspergillus niger [16]) [mm] | inhibition [17] [%] | zone of inhibition at 100 µg/disc (Proteus vulgaris [18]) [mm] | inhibition [19] [%] | zone of inhibition at 100 µg/disc (Klebsiella pneumoniae [20]) [mm] | also measured
O=S(=O)(CC1=NCCS1)c1c[nH]cc1S(=O)(=O)c1ccccc1 | 34 | 50 (≈ 135 µM) | 100 (≈ 270 µM) | 30 | 100 (≈ 270 µM) | 35 | 100 (≈ 270 µM) | 33 | 29 | 37 | 32 | 32 | 100 (≈ 270 µM) | 32.4 | 100 (≈ 270 µM) | 30 | 33.8 | 24 | 34.6 | 23 | zone of inhibition at 200 µg/disc (Proteus vulgaris [21]): 28 mm; MIC (Curvularia lunata [22]): 100 µg/mL (≈ 270 µM); zone of inhibition at 200 µg/disc (Staphylococcus aureus [23]): 30 mm; zone of inhibition at 200 µg/disc (Klebsiella pneumoniae [24]): 25 mm
O=S(=O)(CC1=NCCS1)c1c[nH]cc1S(=O)(=O)c1ccc(Cl)cc1 | 35 | 12.5 (≈ 30.9 µM) | 50 (≈ 123 µM) | 33 | 50 (≈ 123 µM) | 41 | 25 (≈ 61.7 µM) | 38 | 32 | 38 | 36 | 35 | 50 (≈ 123 µM) | 40.4 | 25 (≈ 61.7 µM) | 34 | 40.5 | 29 | 41.4 | 27 | zone of inhibition at 200 µg/disc (Proteus vulgaris [21]): 30 mm; MIC (Curvularia lunata [22]): 12.5 µg/mL (≈ 30.9 µM); zone of inhibition at 200 µg/disc (Staphylococcus aureus [23]): 34 mm; zone of inhibition at 200 µg/disc (Klebsiella pneumoniae [24]): 29 mm
